{"data": "Experimental data gathered from unrelated publications", "cell line": "HCT-116", "observed": "cell growth or viability"}
{"Structure (SMILES)": "COc1ccc(NC(=O)c2c(Nc3ccccc3)sc(C(=O)NN=Cc3ccc(Cl)cc3)c2NC(C)=O)cc1", "assay": "SRB", "setting": "1 µM, 48 h", "endpoint": "viability", "value": "74.2%"}
{"Structure (SMILES)": "COc1ccc(C(=O)/C=C/c2ccccc2Br)cc1S(N)(=O)=O", "assay": "SRB", "setting": "10 µM", "endpoint": "inhibition", "value": "197%"}
{"Structure (SMILES)": "COc1ccc(C=NNC(=O)c2sc(Nc3ccccc3)c(C(=O)Nc3ccc(OC)cc3)c2NC(C)=O)cc1", "assay": "SRB", "setting": "10 µM, 48 h", "endpoint": "viability", "value": "46.8%"}
{"Structure (SMILES)": "COc1cc(/C=N/n2c(C)nc3ccc(C)cc3c2=O)cc([N+](=O)[O-])c1O", "assay": "LDH", "setting": "200 µg/mL, 24 h", "endpoint": "viability", "value": "90%"}
{"Structure (SMILES)": "COc1ccc(NC(=O)c2c(Nc3ccccc3)sc(C#N)c2NC(=O)CNc2ccc([N+](=O)[O-])cc2)cc1", "assay": "SRB", "setting": "0.1 µM, 48 h", "endpoint": "viability", "value": "83.9%"}
{"Structure (SMILES)": "COc1cc2c(OC)nc3c4cc5c(cc4cc(OCCCN4CC=CC4)c3c2cc1OC)OCO5", "assay": "MTT", "setting": "72 h", "endpoint": "GI50", "value": "1.3 µM"}
{"Structure (SMILES)": "COc1ccc(NC(=O)c2c(Nc3ccccc3)sc(C#N)c2NC(=O)CNc2ccc(OC)c(OC)c2)cc1", "assay": "SRB", "setting": "10 µM, 48 h", "endpoint": "viability", "value": "53.6%"}
{"Structure (SMILES)": "COc1cc2c(OC)nc3c4cc5c(cc4cc(OCCN(C)C)c3c2cc1OC)OCO5", "assay": "MTT", "setting": "72 h", "endpoint": "GI50", "value": "> 100 µM"}
{"Structure (SMILES)": "COc1ccc(C(=O)/C=C/c2ccc3ccccc3c2)cc1S(N)(=O)=O", "assay": "SRB", "setting": "10 µM", "endpoint": "inhibition", "value": "198%"}
{"Structure (SMILES)": "COc1cc(CNC(=O)C[C@H](C)CCC=C(C)C)ccc1OCc1cn(-c2ccc(Cl)cc2)nn1", "assay": "SRB", "setting": "10 µM", "endpoint": "inhibition", "value": "41%"}
{"Structure (SMILES)": "CCc1ccc(/C=N/n2c(C)nc3ccc(C)cc3c2=O)s1", "assay": "LDH", "setting": "200 µg/mL, 24 h", "endpoint": "viability", "value": "86.5%"}
{"Structure (SMILES)": "CNS(=O)(=O)Nc1nccc(Cc2c(C)c3ccc(Oc4ncccn4)cc3oc2=O)c1F", "assay": "CCK-8", "endpoint": "GI50", "value": "3.23 µM"}
{"Structure (SMILES)": "CCN(CC)CCOc1cc2cc3c(cc2c2nc(OC)c4cc(OC)c(OC)cc4c12)OCO3", "assay": "MTT", "setting": "72 h", "endpoint": "GI50", "value": "≥ 100 µM"}
{"Structure (SMILES)": "COc1ccc(NC(=O)c2c(Nc3ccccc3)sc(C#N)c2NC(=O)CNc2ccc(Cl)cc2)cc1", "assay": "SRB", "setting": "10 µM, 48 h", "endpoint": "viability", "value": "48.6%"}
{"Structure (SMILES)": "COc1ccc(C(=O)/C=C/c2cc3c(cc2Br)OCO3)cc1S(N)(=O)=O", "assay": "SRB", "setting": "10 µM", "endpoint": "inhibition", "value": "198%"}
{"Structure (SMILES)": "S=C([S][Au-][P+](CCCCCC[P+]([Au-][S]C(=S)n1cccn1)(c1ccccc1)c1ccccc1)(c1ccccc1)c1ccccc1)n1cccn1", "endpoint": "GI50", "value": "0.42 µM"}
{"Structure (SMILES)": "COc1ccc(C(=O)/C=C/c2ccc(Cl)c(Cl)c2)cc1S(N)(=O)=O", "assay": "SRB", "setting": "48 h", "endpoint": "GI50", "value": "1.2 µM"}
{"Structure (SMILES)": "Cc1nc2ccc(Br)cc2c(=O)n1/N=C/c1ccc(C(=O)O)cc1", "assay": "LDH", "setting": "200 µg/mL, 24 h", "endpoint": "viability", "value": "53.5%"}
{"Structure (SMILES)": "COc1ccc(C(=O)/C=C/c2cccc3ccccc23)cc1S(N)(=O)=O", "assay": "SRB", "setting": "10 µM", "endpoint": "inhibition", "value": "192%"}
{"Structure (SMILES)": "COc1cc2c(OC)nc3c4cc5c(cc4cc(OCCCN4CCCC4)c3c2cc1OC)OCO5", "assay": "MTT", "setting": "72 h", "endpoint": "GI50", "value": "2.4 µM"}
{"Structure (SMILES)": "COc1ccccc1/C=C/C(=O)c1ccc(OC)c(S(N)(=O)=O)c1", "assay": "SRB", "setting": "48 h", "endpoint": "GI50", "value": "2.5 µM"}
{"Structure (SMILES)": "COc1cc2c(OC)nc3c4cc5c(cc4cc(OCCN4CCCC4)c3c2cc1OC)OCO5", "assay": "MTT", "setting": "72 h", "endpoint": "GI50", "value": "64 µM"}
{"Structure (SMILES)": "COc1ccc(C(=O)/C=C/c2cccnc2)cc1S(N)(=O)=O", "assay": "SRB", "setting": "48 h", "endpoint": "GI50", "value": "3.2 µM"}
{"Structure (SMILES)": "COc1ccc(NC(=O)c2c(Nc3ccccc3)sc(C(=O)NN=Cc3cc(OC)c(OC)c(OC)c3)c2NC(C)=O)cc1", "assay": "SRB", "setting": "100 µM, 48 h", "endpoint": "viability", "value": "43.2%"}
{"Structure (SMILES)": "COc1ccc(C(=O)/C=C/c2cccc(Cl)c2Cl)cc1S(N)(=O)=O", "assay": "SRB", "setting": "48 h", "endpoint": "GI50", "value": "1.3 µM"}
{"Structure (SMILES)": "COc1ccc(NCC(=O)Nc2c(C#N)sc(Nc3ccccc3)c2C(=O)Nc2ccc(OC)cc2)cc1", "assay": "SRB", "setting": "10 nM, 48 h", "endpoint": "viability", "value": "82.6%"}
